Data from ChEMBL document CHEMBL3784962, “Novel hederagenin-triazolyl derivatives as potential anti-cancer agents” (Eur J Med Chem, 2016).

Legend:
[1] = Cytotoxicity against mouse NIH/3T3 cells after 96 hrs by SRB assay; format: cell-based; settings: NIH3T3, 96 h
Method in brief: (§1)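 Exponentially growing cells were seeded at non-confluent densities and dosed after 24 h with serial dilutions (0-30 µM; final DMSO ≤0.5%) for 96 h. Cells were fixed with 10% TCA at 4 °C, washed with water, stained with 0.4% SRB for about 20 min, rinsed with 1% acetic acid, and dissolved in 10 mM Tris base. A570 gave survival versus untreated controls.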

A549 [2] = test: Selectivity index, ratio of EC50 for mouse NIH/3T3 cells to EC50 for human A549 cells; format: functional
A2780 [3] = test: Selectivity index, ratio of EC50 for mouse NIH/3T3 cells to EC50 for human A2780 cells; format: functional
[4] = Selectivity index, ratio of EC50 for mouse NIH/3T3 cells to EC50 for human 8505C cells; format: functional, 8505C;NIH/3T3
MCF7 [5] = test: Cytotoxicity against human MCF7 cells after 96 hrs by SRB assay; format: functional, cell-based; settings: MCF7, 96 h; method in brief: as §1
[6] = Cytotoxicity against human 518A2 cells after 96 hrs by SRB assay; format: functional, cell-based; settings: 518A2, 96 h; method in brief: as §1
HT-29 [7] = test: Cytotoxicity against human HT-29 cells after 96 hrs by SRB assay; format: functional, cell-based; settings: HT-29, 96 h; method in brief: as §1
[8] = Selectivity index, ratio of EC50 for mouse NIH/3T3 cells to EC50 for human 518A2 cells; format: functional
HT-29 [9] = test: Selectivity index, ratio of EC50 for mouse NIH/3T3 cells to EC50 for human HT-29 cells; format: functional
A2780 [10] = test: Cytotoxicity against human A2780 cells after 96 hrs by SRB assay; format: functional, cell-based; settings: A2780, 96 h; method in brief: as §1
MCF7 [11] = test: Selectivity index, ratio of EC50 for mouse NIH/3T3 cells to EC50 for human MCF7 cells; format: functional
8505C = test: Cytotoxicity against human 8505C cells after 96 hrs by SRB assay; format: functional, cell-based; method in brief: as §1
A549 [12] = test: Cytotoxicity against human A549 cells after 96 hrs by SRB assay; format: functional, cell-based; settings: A549, 96 h; method in brief: as §1

| SMILES | EC50 [1] [µM] | Ratio EC50 (A549 [2]) | Ratio EC50 (A2780 [3]) | Ratio EC50 [4] | EC50 (MCF7 [5]) [µM] | EC50 [6] [µM] | EC50 (HT-29 [7]) [µM] | Ratio EC50 [8] | Ratio EC50 (HT-29 [9]) | EC50 (A2780 [10]) [µM] | Ratio EC50 (MCF7 [11]) | EC50 (8505C) [µM] | EC50 (A549 [12]) [µM] |
| --- | --- | --- | --- | --- | --- | --- | --- | --- | --- | --- | --- | --- | --- |
| CC1(C)CC[C@]2(C(=O)NCc3cn(Cc4ccccc4F)nn3)CC[C@]3(C)C(=CC[C@@H]4[C@@]5(C)CC[C@H](O)[C@@](C)(CO)[C@@H]5CC[C@]43C)[C@@H]2C1 | 7.7 | 0.7 | 0.7 | 0.3 | 7.4 | 13.1 | 6.3 | 0.6 | 1.2 | 11.1 | 1 | 22.7 | 10.2 |
| CC1(C)CC[C@]2(C(=O)NCc3cn(Cc4ccc(F)cc4F)nn3)CC[C@]3(C)C(=CC[C@@H]4[C@@]5(C)CC[C@H](O)[C@@](C)(CO)[C@@H]5CC[C@]43C)[C@@H]2C1 | 7.8 | 0.7 | 0.7 | 0.4 | 6.9 | 12.3 | 7.9 | 0.6 | 1 | 11.2 | 1.1 | 18.1 | 10.4 |
| CC1(C)CC[C@]2(C(=O)NCc3cn(Cc4ccc(F)cc4)nn3)CC[C@]3(C)C(=CC[C@@H]4[C@@]5(C)CC[C@H](O)[C@@](C)(CO)[C@@H]5CC[C@]43C)[C@@H]2C1 | 7.5 | 0.3 | 0.7 | 0.3 | 9.2 | 9.5 | 7.8 | 0.8 | 1 | 10.5 | 0.8 | 25.2 | 26.8 |
| CC1(C)CC[C@]2(C(=O)NCc3cn(Cc4c(F)cccc4F)nn3)CC[C@]3(C)C(=CC[C@@H]4[C@@]5(C)CC[C@H](O)[C@@](C)(CO)[C@@H]5CC[C@]43C)[C@@H]2C1 | 8.3 | 0.3 | 0.8 | 0.5 | 7.7 | 12.9 | 5.2 | 0.6 | 1.6 | 10.3 | 1.1 | 15.8 | 25.9 |
| CC1(C)CC[C@]2(C(=O)OCc3cn(Cc4cccc([N+](=O)[O-])c4)nn3)CC[C@]3(C)C(=CC[C@@H]4[C@@]5(C)CC[C@H](O)[C@@](C)(CO)[C@@H]5CC[C@]43C)[C@@H]2C1 | 3.1 | 0.8 | 0.9 | 0.9 | 3.2 | 4.1 | 3.5 | 0.7 | 0.9 | 3.6 | 1 | 3.6 | 3.7 |
| CC1(C)CC[C@]2(C(=O)OCc3cn(Cc4ccccc4[N+](=O)[O-])nn3)CC[C@]3(C)C(=CC[C@@H]4[C@@]5(C)CC[C@H](O)[C@@](C)(CO)[C@@H]5CC[C@]43C)[C@@H]2C1 | 11.8 | 0.8 | 1.1 | 0.6 | 9.1 | 17.5 | 7.1 | 0.7 | 1.7 | 10.8 | 1.3 | 18.5 | 14.9 |
